Results from ChEMBL document CHEMBL1144441, “Identification of a novel cardenolide (2''-oxovoruscharin) from Calotropis procera and the hemisynthesis of novel derivatives displaying potent in vitro antitumor activities and high in vivo tolerance: structure-activity relationship analyses” (J Med Chem, 2005).

Legend:
WiDr = assay: In vitro cytotoxic activity against human WiDr cancer cell lines after 3 days of culture; format: functional
How it was run: (§1)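 Human cancer cell lines, seeded 10 000–40 000 cells/mL and plated for 24 h, then exposed 72 h to nine drug concentrations from 10^-9 to 10^-5 M in semilog steps. Overall growth read by MTT reduction to formazan, absorbance at 570 nm (reference 630 nm). Sextuplicate wells; IC50 is the concentration reducing overall growth by 50% versus untreated control.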

[1] = In vitro cytotoxic activity against human SK-LMS-1 cancer cell lines after 3 days of culture; format: functional
How it was run: (§2)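 MTT overall-growth panel across 57 human cancer lines. Cells were plated for 24 h at 10 000–40 000 cells/mL, depending on cell type. Drugs were given at nine concentrations, 10^-9 to 10^-5 M in semilog steps, for 3 days. Absorbance was read at 570 nm with a 630 nm reference, in sextuplicate. Surviving cells are expressed as % of untreated control (100%).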

HT1197 = assay: In vitro cytotoxic activity against human HT1197 cancer cell lines after 3 days of culture; format: functional; how it was run: as §2
MES-SA = assay: In vitro cytotoxic activity against human MES-SA cancer cell lines after 3 days of culture; format: functional; how it was run: as §2
A-427 = assay: In vitro cytotoxic activity against human A427 cancer cell lines after 3 days of culture; format: functional; how it was run: as §2
[2] = In vitro cytotoxic activity against human AL-12T cancer cell lines after 3 days of culture; format: functional; how it was run: as §2
Hs-578T = assay: In vitro cytotoxic activity against human Hs 578.T cancer cell lines after 3 days of culture; format: functional; how it was run: as §2
LoVo [3] = assay: In vitro cytotoxic activity against human LoVo cancer cell lines after 3 days of culture; format: functional; how it was run: as §2
[4] = In vitro cytotoxic activity against human Hs 683 cancer cell lines after 3 days of culture; format: functional; how it was run: as §2
ZR-75-1 = assay: In vitro cytotoxic activity against human ZR-75-1 cancer cell lines after 3 days of culture; format: functional; how it was run: as §1
[5] = In vitro cytotoxic activity against human SW1783 cancer cell lines after 3 days of culture; format: functional; how it was run: as §1
[6] = In vitro cytotoxic activity against human Detroit 562 cancer cell lines after 3 days of culture; format: functional; how it was run: as §2
HCT-15 [7] = assay: Concentration required for 50% growth inhibition of human HCT-15 cancer cell lines after 3 days of culture; format: functional, cell-based; settings: HCT-15, 72 h
How it was run: (§3)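 MTT overall-growth assay on the five lines. Cells were plated for 24 h at 10 000–40 000 cells/mL, depending on cell type. Nine concentrations from 10^-9 to 10^-5 M in semilog steps were applied for 72 h. Formazan was read at 570 nm against a 630 nm reference, in sextuplicate. IC50 = concentration reducing overall growth by 50% versus untreated control.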

CAKI-2 = assay: In vitro cytotoxic activity against human CAKI-2 cancer cell lines after 3 days of culture; format: functional; how it was run: as §2
[8] = In vitro cytotoxic activity against human […] cancer cell lines after 3 days of culture; format: functional; how it was run: as §2
[9] = Concentration required for 50% growth inhibition of human Hs 683 cancer cell lines after 3 days of culture; format: functional, cell-based; settings: 72 h; how it was run: as §3
[10] = In vitro cytotoxic activity against human SCC-9 cancer cell lines after 3 days of culture; format: functional; how it was run: as §2
A549 [11] = assay: In vitro cytotoxic activity against human A549 cancer cell lines after 3 days of culture; format: functional; how it was run: as §2
PC-3 = assay: In vitro cytotoxic activity against human PC-3 cancer cell lines after 3 days of culture; format: functional; how it was run: as §2
DU-145 = assay: In vitro cytotoxic activity against human DU145 cancer cell lines after 3 days of culture; format: functional; how it was run: as §2
[12] = In vitro cytotoxic activity against human SK-UT-1B cancer cell lines after 3 days of culture; format: functional; how it was run: as §1
[13] = In vitro cytotoxic activity against human 769-P cancer cell lines after 3 days of culture; format: functional; how it was run: as §2
A549 [14] = assay: Concentration required for 50% growth inhibition of human A549 cancer cell lines after 3 days of culture; format: functional, cell-based; settings: A549, 72 h; how it was run: as §3
Malme-3M = assay: In vitro cytotoxic activity against human MALME-3M cancer cell lines after 3 days of culture; format: functional; how it was run: as §2
A204 = assay: In vitro cytotoxic activity against human A204 cancer cell lines after 3 days of culture; format: functional; how it was run: as §2
LNCaP = assay: In vitro cytotoxic activity against human LNCaP cancer cell lines after 3 days of culture; format: functional; how it was run: as §2
HT-1080 = assay: In vitro cytotoxic activity against human HT1080 cancer cell lines after 3 days of culture; format: functional; how it was run: as §2
[15] = In vitro cytotoxic activity against human SW1088 cancer cell lines after 3 days of culture; format: functional; how it was run: as §1
U-87 MG = assay: In vitro cytotoxic activity against human U87MG cancer cell lines after 3 days of culture; format: functional, U-87MG ATCC; how it was run: as §1
CFPAC-1 = assay: In vitro cytotoxic activity against human CFPAC-1 cancer cell lines after 3 days of culture; format: functional; how it was run: as §2
[16] = In vitro cytotoxic activity against human Hs 729 cancer cell lines after 3 days of culture; format: functional; how it was run: as §2
U373 MG [17] = assay: In vitro cytotoxic activity against human U-373MG cancer cell lines after 3 days of culture; format: functional, U-373MG ATCC; how it was run: as §1
PANC-1 = assay: In vitro cytotoxic activity against human Panc-1 cancer cell lines after 3 days of culture; format: functional; how it was run: as §2
U373 MG [18] = assay: Concentration required for 50% growth inhibition of human U373 cancer cell lines after 3 days of culture; format: functional, cell-based, U-373MG ATCC; settings: 72 h; how it was run: as §3
HT-29 = assay: In vitro cytotoxic activity against human HT-29 cancer cell lines after 3 days of culture; format: functional; how it was run: as §2
ACHN = assay: In vitro cytotoxic activity against human ACHN cancer cell lines after 3 days of culture; format: functional; how it was run: as §2
T98G = assay: In vitro cytotoxic activity against human T98G cancer cell lines after 3 days of culture; format: functional; how it was run: as §1
HCT-15 [19] = assay: In vitro cytotoxic activity against human HCT-15 cancer cell lines after 3 days of culture; format: functional; how it was run: as §2
LoVo [20] = assay: Concentration required for 50% growth inhibition of human LoVo cancer cell lines after 3 days of culture; format: functional, cell-based; settings: 72 h; how it was run: as §3
[21] = In vitro cytotoxic activity against human HT144 cancer cell lines after 3 days of culture; format: functional; how it was run: as §2
Mus musculus = assay: Maximum tolerated dose after intraperitoneal administration in mouse (period of 28 days); format: functional
How it was run: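 Healthy, non-tumour-bearing B6D2F1 mice given one acute intraperitoneal dose, three mice per dose group, doses 5, 10, 20, 40, 80, 120 and 160 mg/kg. Survival and body weight followed for 28 days after injection. MTD is the highest single dose causing no deaths over the period.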

[22] = In vitro cytotoxic activity against human MCF7HTB-22 cancer cell lines after 3 days of culture; format: functional; how it was run: as §2
T-24 = assay: In vitro cytotoxic activity against human T24 cancer cell lines after 3 days of culture; format: functional; how it was run: as §1
[23] = In vitro cytotoxic activity against human SW948 cancer cell lines after 3 days of culture; format: functional; how it was run: as §1
MIA PaCa-2 = assay: In vitro cytotoxic activity against human MiaPaca-2 cancer cell lines after 3 days of culture; format: functional; how it was run: as §2
SK-MEL-28 = assay: In vitro cytotoxic activity against human SKMEL-28 cancer cell lines after 3 days of culture; format: functional; how it was run: as §1
A498 = assay: In vitro cytotoxic activity against human A-498 cancer cell lines after 3 days of culture; format: functional; how it was run: as §2
FaDu = assay: In vitro cytotoxic activity against human FaDu cancer cell lines after 3 days of culture; format: functional; how it was run: as §2
[24] = In vitro cytotoxic activity against human Hs 174.T cancer cell lines after 3 days of culture; format: functional; how it was run: as §2
BXPC-3 = assay: In vitro cytotoxic activity against human BxPC-3 cancer cell lines after 3 days of culture; format: functional; how it was run: as §2
[25] = In vitro cytotoxic activity against human G361 cancer cell lines after 3 days of culture; format: functional; how it was run: as §2
[26] = In vitro cytotoxic activity against human Capan-2 cancer cell lines after 3 days of culture; format: functional; how it was run: as §2
H4 = assay: In vitro cytotoxic activity against human H4 cancer cell lines after 3 days of culture; format: functional; how it was run: as §2
[27] = In vitro cytotoxic activity against human C32 cancer cell lines after 3 days of culture; format: functional; how it was run: as §2
MDA-MB-231 = assay: In vitro cytotoxic activity against human MDA-MB-231 cancer cell lines after 3 days of culture; format: functional; how it was run: as §2
DLD-1 = assay: In vitro cytotoxic activity against human DLD-1 cancer cell lines after 3 days of culture; format: functional; how it was run: as §2
786-0 = assay: In vitro cytotoxic activity against human 786-O cancer cell lines after 3 days of culture; format: functional; how it was run: as §2
T47D = assay: In vitro cytotoxic activity against human T-47D cancer cell lines after 3 days of culture; format: functional; how it was run: as §1
[28] = target: Sodium/potassium-transporting ATPase subunit alpha-1 (Sus scrofa, UniProt P05024); assay: In vitro inhibitory activity against porcine Na+/K+-ATPase
How it was run: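 Porcine cerebral cortex Na+/K+-ATPase (3 × 10-3 units), preincubated 30 min at 37 °C in 30 mM Tris-HCl pH 7.4, 5 mM MgCl2 with inhibitor (1 to 50 000 nM). ADP formation coupled via pyruvate kinase/lactate dehydrogenase, excess phosphoenolpyruvate, to NADH oxidation.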

[29] = In vitro cytotoxic activity against human Su.86.86 cancer cell lines after 3 days of culture; format: functional; how it was run: as §1
BT-20 = assay: In vitro cytotoxic activity against human BT-20 cancer cell lines after 3 days of culture; format: functional; how it was run: as §2
[30] = In vitro cytotoxic activity against human Hs 766.T cancer cell lines after 3 days of culture; format: functional; how it was run: as §2

## C[C@@H]1C[C@@]2(NC(=O)CS2)C2(O)O[C@@H]3C[C@@]4(CO)[C@@H](CC[C@@H]5[C@@H]4CC[C@]4(C)[C@@H](C6=CC(=O)OC6)CC[C@]54CO)C[C@H]3O[C@@H]2O1 (some centres not stated)
WiDr
  Log IC50: -7.8
[1]
  Log IC50: -8
HT1197
  Log IC50: -7.1
MES-SA
  Log IC50: -7.8
A-427
  Log IC50: -7.6
[2]
  Log IC50: -8.1
Hs-578T
  Log IC50: -8.7
LoVo [3]
  Log IC50: -8
[4]
  Log IC50: -8.6
ZR-75-1
  Log IC50: -7.4
[5]
  Log IC50: -7.7
[6]
  Log IC50: -8.3
HCT-15 [7]
  IC50: 24 nM
CAKI-2
  Log IC50: -8.3
[8]
  Log IC50: -8.7
[9]
  IC50: 3 nM
[10]
  Log IC50: -7.4
A549 [11]
  Log IC50: -8.1
PC-3
  Log IC50: -8.1
DU-145
  Log IC50: -8.7
[12]
  Log IC50: -7.5
[13]
  Log IC50: -8.3
A549 [14]
  IC50: 8 nM
Malme-3M
  Log IC50: -6.4
A204
  Log IC50: -8.2
LNCaP
  Log IC50: -8.3
HT-1080
  Log IC50: -7.4
[15]
  Log IC50: -7
U-87 MG
  Log IC50: -8.6
CFPAC-1
  Log IC50: -7.2
[16]
  Log IC50: -7.5
U373 MG [17]
  Log IC50: -8.1
PANC-1
  Log IC50: -8.3
U373 MG [18]
  IC50: 9 nM
HT-29
  Log IC50: -7.8
ACHN
  Log IC50: -8.2
T98G
  Log IC50: -8.2
HCT-15 [19]
  Log IC50: -7.6
LoVo [20]
  IC50: 10 nM
[21]
  Log IC50: -7.6
Mus musculus
  MTD: 80 mg/kg
[22]
  Log IC50: -8.4
T-24
  Log IC50: -8.6
[23]
  Log IC50: -7.4
MIA PaCa-2
  Log IC50: -7.5
SK-MEL-28
  Log IC50: -7.4
A498
  Log IC50: -8.2
FaDu
  Log IC50: -8.1
[24]
  Log IC50: -7.4
BXPC-3
  Log IC50: -7.7
[25]
  Log IC50: -8.1
[26]
  Log IC50: -9
H4
  Log IC50: -7.5
[27]
  Log IC50: -7.7
MDA-MB-231
  Log IC50: -8
DLD-1
  Log IC50: -7.4
786-0
  Log IC50: -8.5
T47D
  Log IC50: -8.4
[28]
  IC50: 75 nM
[29]
  Log IC50: -8.6
BT-20
  Log IC50: -8.3
[30]
  Log IC50: -7.4
